Consider four compounds from publication PMC10230191 (RSC Advances, 2023).

In one data set the test system is HBV. Description: Anti-HBV assay in HBV-producing HepG2 2.2.15 cells. The class given is cell-based, hepatitis B virus. The note with it: for EC50: Hepatitis B virus, HepG2 2.2.15, 336 h, read-out: EC50 (nM) against HBV. In outline: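 […] cells seeded at 4 × 10^3 per well with a range of test-compound concentrations; medium and compound renewed on days 3 and 7. On day 14, total cellular DNA was extracted and HBV genomes quantified by real-time PCR (95 °C 10 min; 50 cycles of 95 °C 10 s, 60 °C 1 min). Copies were derived from CT against 10-fold HBV plasmid dilutions, compared with no-compound controls, and EC50 was obtained by linear forecast.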

Data set [1] is described as follows: Cytotoxicity in HepG2.2.15 cells. The note with it: human. It counts as cell-based. In outline: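 Cells plated at 2 × 10^3 per well, exposed continuously to test compound for 14 days; viable cells counted by CCK-8 relative to no-compound controls to give CC50.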

What is called EC50 is the concentration at which the effect is half-maximal. One may read the CC50 as the concentration at which the toxic effect on the cells reaches its halfway point. A high value points to lower toxicity to the cells. Turning to `N#C[C@]1(CO)/C(=C\F)[C@@H](n2cnc3c(=O)[nH]c(N)nc32)C[C@@H]1O` [Compound (E)-6, (1S,3S,5S,E)-3-(2-Amino-6-oxo-1,6-dihydro-9H-purin-9-yl)-2-(fluoromethylene)-5-hydroxy-1-(hydroxymethyl)cyclopentane-1-carbonitrile], the EC50 in the data set with HBV came to 1.2 ± 0.7 nM. In addition, in data set [1], half-maximal cytotoxicity (CC50 at 14 days) was put at 93000 nM.

On to `N#C[C@]1(CO)O[C@@H](n2cnc3c(=O)[nH]c(N)nc32)C[C@@H]1O` [Compound 2, 4′-cyano-deoxyguanosine, reference compound], for which the 50% effective concentration (EC50) with HBV is 0.3 ± 0.1 nM. In data set [1], this compound came in with a half-maximal cytotoxic concentration (CC50) at 14 days of 3000 ± 200 nM.

Take `N#C[C@]1(CO)/C(=C/F)[C@@H](n2cnc3c(=O)[nH]c(N)nc32)C[C@@H]1O` [(Z)-6, (1S,3S,5S,Z)-3-(2-Amino-6-oxo-1,6-dihydro-9H-purin-9-yl)-2-(fluoromethylene)-5-hydroxy-1-(hydroxymethyl)cyclopentane-1-carbonitrile]: the “times lower anti-HBV activity compared to compound (E)-6” value in the data set with HBV (HepG2 2.2.15 cells, relative to (E)-6) was around 500 times. In addition, the 50% effective concentration (EC50) with HBV stood at 585 ± 358 nM. The compound also showed a cytotoxic concentration (CC50) at 14 days in data set [1] above 100000 nM.

As for `C=C1[C@H](CO)[C@@H](O)C[C@@H]1n1cnc2c(=O)[nH]c(N)nc21` [Compound 1, entecavir, reference compound], in the data set with HBV, the half-maximal effective concentration (EC50) worked out at 2.3 ± 0.6 nM. This compound also showed a half-maximal cytotoxic concentration (CC50) at 14 days in data set [1] of 63000 nM.
